Data published in ChEMBL document CHEMBL4118144, “Design, Synthesis, and Testing of Potent, Selective Hepsin Inhibitors via Application of an Automated Closed-Loop Optimization Platform” (J Med Chem, 2018).
Converted amounts (≈) assume the structure as drawn. The source made the active and inactive calls. No cut-off for these calls is given here.

Assays:
[1] = Half life in mouse liver microsomes at 3 uM preincubated for 5 mins followed by NADPH addition by LC-MS/MS analysis; type: ADME, microsome
[2] = Kinetic solubility of the compound in PBS at pH 7.4 at 6.75 to 200 uM after 90 mins by UV absorbance based assay; type: physicochemical; conditions: read-out: Kinetic_solubility
Serine protease hepsin [3] = target: T1, Serine protease hepsin (Homo sapiens, UniProt P05981, D161E/R162K); assay: Inhibition of recombinant C-terminal His10-tagged human Hepsin (R45 to […] residues) D161E/ R162K double mutant expressed in mouse NS0 cells using Boc-QRR-AMC as substrate after 15 mins by automated fluorescence assay
In short: (§1)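 On-line assay integrated with the flow-synthesis platform: a 20 µL aliquot of each product solution captured automatically, HPLC-purified, then diluted and assayed.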

[4] = target: T2, Urokinase-type plasminogen activator (Homo sapiens, UniProt P00749); assay: Inhibition of recombinant C-terminal His10-tagged human uPA (M1 to L431 residues) expressed in mouse NS0 cells using Z-GGR-AMC as substrate after 15 mins by automated fluorescence assay; in short: as §1
Serine protease hepsin [5] = target: T1, Serine protease hepsin; assay: Inhibition of recombinant C-terminal His10-tagged human Hepsin (R45 to […] residues) D161E/ R162K double mutant expressed in mouse NS0 cells using Boc-QRR-AMC as substrate after 15 mins by manual fluorescence assay
[6] = target: T2, Urokinase-type plasminogen activator; assay: Inhibition of recombinant C-terminal His10-tagged human uPA (M1 to L431 residues) expressed in mouse NS0 cells using Z-GGR-AMC as substrate after 15 mins by manual fluorescence assay
Serine protease hepsin [7] = target: T3, Serine protease hepsin (Homo sapiens, UniProt P05981); assay: Inhibition of doxycycline induced Hepsin in human MCF10A cells using Boc-QRR-AMC as substrate preincubated for 24 hrs followed by doxycycline induction for 24 hrs and subsequent addition of substrate by fluorescence assay; type: cell-based
T3 sequence (P05981 1-162 limits assumed): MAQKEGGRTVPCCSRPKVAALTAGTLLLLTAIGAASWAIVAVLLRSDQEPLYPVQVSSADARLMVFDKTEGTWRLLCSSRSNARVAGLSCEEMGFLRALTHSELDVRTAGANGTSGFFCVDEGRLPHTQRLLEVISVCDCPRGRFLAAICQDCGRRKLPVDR
T3 sequence (P05981 163-417 limits assumed): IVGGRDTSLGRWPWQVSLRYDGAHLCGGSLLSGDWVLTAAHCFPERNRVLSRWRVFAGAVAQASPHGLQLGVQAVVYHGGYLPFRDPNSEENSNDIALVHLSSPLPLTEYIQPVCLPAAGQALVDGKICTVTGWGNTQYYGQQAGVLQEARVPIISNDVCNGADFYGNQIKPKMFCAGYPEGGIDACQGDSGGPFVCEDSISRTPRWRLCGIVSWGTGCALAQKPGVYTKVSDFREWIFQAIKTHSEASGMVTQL

Serine protease hepsin [8] = target: T3, Serine protease hepsin; assay: Inhibition of doxycycline induced Hepsin in human MCF10A cells assessed as prevention in loss of HAI-1 level at 10 uM preincubated for 30 mins followed by doxycycline addition measured after 6 hrs by Immunoblot assay; type: cell-based
In short: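 MCF10A-Indu20-hepsin cells (Dox-inducible hepsin) pretreated 30 min with compound or DMSO, then hepsin induced with 100 ng/mL doxycycline for 6 h; HAI-1 protein scored by immunoblot.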

[9] = Chromatographic hydrophobicity index, log D of the compound at pH 7 by HPLC/UV analysis; type: physicochemical; conditions: buffer
Serine protease hepsin [10] = target: T3, Serine protease hepsin; assay: Inhibition of hepsin-mediated conversion of Pro-HGF into active form in human Hs578T cells assessed as decrease in MET phosphorylation at 1 to 10 uM preincubated for 30 mins followed by recombinant human pro-HGF addition measured after 30 mins by immunoblot method; type: cell-based
In short: (§2)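 Hs578T or HCC1937 breast cells incubated with DMSO or inhibitor, then 50 ng/mL recombinant human Pro-HGF added; MET pathway activation (phospho-MET) assessed by immunoblotting.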

[11] = target: Dipeptidyl peptidase 4 (Homo sapiens) (UniProt P27487); assay: Inhibition of recombinant full length human dipeptidyl peptidase 4 using GP-AMC as substrate at 1 uM after 10 mins by fluorescence spectrophotometric method relative to control
Chain of Dipeptidyl peptidase 4 (Homo sapiens) (P27487 whole entry, looked up): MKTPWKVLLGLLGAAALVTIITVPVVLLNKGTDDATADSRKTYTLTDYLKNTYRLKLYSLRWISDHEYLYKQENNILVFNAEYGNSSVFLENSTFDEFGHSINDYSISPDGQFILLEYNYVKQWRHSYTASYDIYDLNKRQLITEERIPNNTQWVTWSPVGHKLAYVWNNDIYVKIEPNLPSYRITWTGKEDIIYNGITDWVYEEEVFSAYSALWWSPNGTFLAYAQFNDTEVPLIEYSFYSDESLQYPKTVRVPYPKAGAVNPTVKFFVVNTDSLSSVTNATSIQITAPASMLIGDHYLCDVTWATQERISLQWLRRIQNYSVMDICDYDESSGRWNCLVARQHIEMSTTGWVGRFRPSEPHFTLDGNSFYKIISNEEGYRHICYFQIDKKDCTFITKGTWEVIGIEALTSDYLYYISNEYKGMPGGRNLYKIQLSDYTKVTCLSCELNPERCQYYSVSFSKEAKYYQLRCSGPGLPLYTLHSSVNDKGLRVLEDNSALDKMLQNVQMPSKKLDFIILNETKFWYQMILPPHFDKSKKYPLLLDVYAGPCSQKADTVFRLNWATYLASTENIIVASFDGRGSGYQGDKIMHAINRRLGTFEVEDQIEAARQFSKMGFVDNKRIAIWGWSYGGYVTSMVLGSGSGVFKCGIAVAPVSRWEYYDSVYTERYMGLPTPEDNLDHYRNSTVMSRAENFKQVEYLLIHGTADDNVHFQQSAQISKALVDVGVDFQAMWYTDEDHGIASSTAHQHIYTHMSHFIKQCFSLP
In short: (§3)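 Panel of ten serine proteases; percent inhibition read at compound concentrations of 1 µM and 10 µM, each value the mean of 2 experiments.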

[12] = target: Plasma kallikrein (Homo sapiens) (UniProt P03952); assay: Inhibition of human plasma kallikrein using H-D-Pro-Phe-Arg-pNA as substrate at 1 uM after 30 mins by spectrophotometric method relative to control; in short: as §3
Chain of Plasma kallikrein (Homo sapiens) (P03952 20-390 limits assumed): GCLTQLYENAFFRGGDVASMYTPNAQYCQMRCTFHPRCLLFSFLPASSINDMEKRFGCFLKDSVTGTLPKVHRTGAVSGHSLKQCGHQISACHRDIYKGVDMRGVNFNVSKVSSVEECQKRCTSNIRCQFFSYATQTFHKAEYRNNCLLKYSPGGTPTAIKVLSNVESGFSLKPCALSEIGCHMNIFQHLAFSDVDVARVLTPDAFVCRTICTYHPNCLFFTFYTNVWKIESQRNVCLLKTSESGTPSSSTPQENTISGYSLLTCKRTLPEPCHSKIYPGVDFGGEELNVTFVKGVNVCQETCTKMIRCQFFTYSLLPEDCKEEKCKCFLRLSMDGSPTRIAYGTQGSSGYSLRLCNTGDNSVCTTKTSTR
Chain of Plasma kallikrein (Homo sapiens) (P03952 391-638 limits assumed): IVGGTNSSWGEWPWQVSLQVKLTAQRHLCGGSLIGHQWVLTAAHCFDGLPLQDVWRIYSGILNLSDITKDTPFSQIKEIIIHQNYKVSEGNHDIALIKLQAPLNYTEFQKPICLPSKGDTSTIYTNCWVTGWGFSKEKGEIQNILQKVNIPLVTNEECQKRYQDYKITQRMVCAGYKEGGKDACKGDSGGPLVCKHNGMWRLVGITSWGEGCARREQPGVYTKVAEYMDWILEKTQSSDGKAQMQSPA

[13] = target: Coagulation factor X (Homo sapiens) (UniProt P00742); assay: Inhibition of factor 10a (unknown origin) at 1 uM after 15 mins by fluorescence assay relative to control; in short: as §3
Chain of Coagulation factor X (Homo sapiens) (P00742 41-179 limits assumed): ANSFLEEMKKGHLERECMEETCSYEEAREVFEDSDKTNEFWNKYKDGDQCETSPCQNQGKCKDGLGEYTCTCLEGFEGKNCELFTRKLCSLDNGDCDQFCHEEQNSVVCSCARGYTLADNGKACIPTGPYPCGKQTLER
Chain of Coagulation factor X (Homo sapiens) (P00742 235-488 limits assumed): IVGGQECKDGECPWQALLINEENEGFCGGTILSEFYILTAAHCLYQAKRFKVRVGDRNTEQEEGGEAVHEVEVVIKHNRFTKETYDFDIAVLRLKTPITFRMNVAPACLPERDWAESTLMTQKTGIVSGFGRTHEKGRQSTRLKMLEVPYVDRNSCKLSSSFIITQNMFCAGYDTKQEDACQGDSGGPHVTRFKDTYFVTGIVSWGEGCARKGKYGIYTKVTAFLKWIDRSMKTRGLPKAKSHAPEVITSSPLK

Serine protease hepsin [14] = target: T3, Serine protease hepsin; assay: Inhibition of doxycycline induced hepsin-mediated conversion of Pro-HGF into active form in human MCF10A cells assessed as decrease in MET phosphorylation (Tyr1243/1245) at 1 to 10 uM preincubated for 30 mins followed by recombinant human pro-HGF addition measured after 30 mins by immunoblot method; type: cell-based
In short: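 Dox-induced MCF10A-Indu20-hepsin cells given DMSO or inhibitor for 30 min, then 50 ng/mL recombinant human Pro-HGF; MET phosphorylation (Tyr1243/1245) detected by immunoblotting.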

Serine protease hepsin [15] = target: T3, Serine protease hepsin; assay: Inhibition of hepsin-mediated conversion of Pro-HGF into active form in human Hs578T cells assessed as decrease in MET phosphorylation at 1 uM preincubated for 30 mins followed by recombinant human pro-HGF addition measured after 30 mins by immunoblot method; type: cell-based; in short: as §2
Serine protease hepsin [16] = target: T3, Serine protease hepsin; assay: Inhibition of hepsin-mediated conversion of Pro-HGF into active form in human HCC1937 cells assessed as decrease in MET phosphorylation at 1 uM preincubated for 30 mins followed by recombinant human pro-HGF addition measured after 30 mins by immunoblot method; type: cell-based; in short: as §2
[17] = system: Serine protease hepsin (Homo sapiens), P05981 [D161E,R162K]; assay: Inhibition of recombinant C-terminal His10-tagged human Hepsin (R45 to […] residues) D161E/ R162K double mutant expressed in mouse NS0 cells assessed as decrease in HGF alpha chain formation at 1 uM incubated for 30 mins in presence of recombinant human pro-HGF by immunoblot method; type: cell-based
Chain of Serine protease hepsin (Homo sapiens), P05981 [D161E,R162K] (P05981 whole entry D161E/R162K): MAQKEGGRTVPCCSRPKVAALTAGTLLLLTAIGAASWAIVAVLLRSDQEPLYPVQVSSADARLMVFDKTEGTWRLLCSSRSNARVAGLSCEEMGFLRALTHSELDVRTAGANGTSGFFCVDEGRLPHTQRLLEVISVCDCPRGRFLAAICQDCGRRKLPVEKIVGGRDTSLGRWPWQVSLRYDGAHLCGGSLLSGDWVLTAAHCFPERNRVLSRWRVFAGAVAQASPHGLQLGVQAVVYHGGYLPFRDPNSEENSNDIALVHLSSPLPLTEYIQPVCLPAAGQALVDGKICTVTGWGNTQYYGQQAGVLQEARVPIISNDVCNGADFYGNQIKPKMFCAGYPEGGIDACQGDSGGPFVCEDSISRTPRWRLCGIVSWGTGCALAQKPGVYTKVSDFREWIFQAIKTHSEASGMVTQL
In short: (§4)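 Recombinant human Pro-HGF incubated with recombinant human hepsin plus inhibitor at 37°C for 30 min; processing analysed by immunoblot with an antibody recognizing Pro-HGF and the α and β chains.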

[18] = system: Serine protease hepsin (Homo sapiens), P05981 [D161E,R162K]; assay: Inhibition of recombinant C-terminal His10-tagged human Hepsin (R45 to […] residues) D161E/ R162K double mutant expressed in mouse NS0 cells assessed as decrease in HGF beta chain formation at 1 uM incubated for 30 mins in presence of recombinant human pro-HGF by immunoblot method; type: cell-based; in short: as §4
Serine protease hepsin [19] = target: T3, Serine protease hepsin; assay: Inhibition of doxycycline induced hepsin-mediated loss of desmosomal junctions in human MCF10A cells at 1 to 10 uM preincubated for 30 mins followed by doxycycline addition measured after 6 hrs by desmoglein 2 staining-based confocal immunofluorescence microscopic analysis; type: cell-based
In short: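 MCF10A-Indu20-hepsin cells on coverslips pretreated 30 min with 1 or 10 µM compound or DMSO, then 100 ng/mL Dox for 6 h. Desmoglein 2 immunofluorescence: continuous pericellular staining scored positive, discontinuous or absent scored negative. Cells counted in 10 fields per treatment across three biological replicates; reported as percentages.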

| Compound | half-life at 3 µM [1] | solubility kinetic at 1.5 h [2] | IC50 (Serine protease hepsin [3]) | IC50 [4] | IC50 (Serine protease hepsin [5]) | IC50 [6] | IC50 (Serine protease hepsin [7]) | inhibition (Serine protease hepsin [8]) | chromatographic logD [9] | inhibition (Serine protease hepsin [10]) | inhibition [11] | inhibition [12] | inhibition [13] | inhibition (Serine protease hepsin [14]) | inhibition (Serine protease hepsin [15]) | inhibition (Serine protease hepsin [16]) | inhibition [17] | inhibition [18] | inhibition (Serine protease hepsin [19]) |
| --- | --- | --- | --- | --- | --- | --- | --- | --- | --- | --- | --- | --- | --- | --- | --- | --- | --- | --- | --- |
| Cc1ccc(S(=O)(=O)N[C@@H](C(=O)Nc2ccc(C(=N)N)cc2)C2CCCCC2)cc1 | 1.23 h | > 200 µM | 0.033 µM | 4.4 µM | 0.038 to 0.07 µM | 10 to 1950 µM | 0.99 µM | inactive | 1.3 | Active | < 10% | < 10% | < 10% | – | – | – | – | – | – |
| Cc1ccc(S(=O)(=O)N[C@@H](C(=O)Nc2ccc(C(=N)N)cc2)c2ccccc2)cc1 | 1.8 h | > 200 µM | – | – | 0.022 µM | 140 µM | 0.1 µM | Active | – | Active | < 10% | 34% | < 10% | Active | Active | Active | Active | Active | Active |
| N=C(N)c1ccc(NC(=O)[C@H](NS(=O)(=O)c2ccc(F)cc2)C2CCCCC2)cc1 | 0.8 h | 200 µM (≈ 86.5 µg/mL) | 0.09 µM | > 14 µM | 0.19 µM | 280 µM | 1.29 µM | inactive | – | Active | < 10% | 12% | < 10% | – | – | – | – | – | – |
